The term ΔTm denotes the change in melting temperature against a reference sample. Broadly, the inhibition is the drop in the measured response relative to a control, in per cent.

For assay [1], the target named is T1, Glycogen synthase kinase-3 beta (Homo sapiens, UniProt P49841). The assay can be described thus: Binding affinity to recombinant GSK3B (unknown origin) assessed as change in melting temperature at 10 uM by DSF assay. In outline: (§1)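 Differential scanning fluorimetry on an in-house panel of 90 recombinant kinases. Stabilization is read as the shift in melting temperature (ΔTm) relative to ligand-free protein. Staurosporine served as the positive control, and binding was also compared against its ΔTm.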
T1 sequence (P49841 whole entry, looked up): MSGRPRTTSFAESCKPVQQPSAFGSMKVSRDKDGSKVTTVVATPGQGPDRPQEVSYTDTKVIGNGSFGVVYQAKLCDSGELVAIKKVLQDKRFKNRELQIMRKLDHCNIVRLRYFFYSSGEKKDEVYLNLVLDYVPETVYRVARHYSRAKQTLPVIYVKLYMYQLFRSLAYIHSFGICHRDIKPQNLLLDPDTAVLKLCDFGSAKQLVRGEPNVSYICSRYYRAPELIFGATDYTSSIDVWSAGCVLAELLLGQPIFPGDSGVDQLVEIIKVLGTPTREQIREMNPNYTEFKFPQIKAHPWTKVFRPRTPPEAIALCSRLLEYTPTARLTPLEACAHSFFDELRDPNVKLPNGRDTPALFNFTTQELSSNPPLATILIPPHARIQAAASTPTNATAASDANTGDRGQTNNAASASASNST
A general note: Differential scanning fluorimetry follows unfolding on heating by fluorescence.

Assay [2] concerns the target T2, Bone morphogenetic protein receptor type-2 (Homo sapiens) (UniProt Q13873).
T2 sequence (whole entry): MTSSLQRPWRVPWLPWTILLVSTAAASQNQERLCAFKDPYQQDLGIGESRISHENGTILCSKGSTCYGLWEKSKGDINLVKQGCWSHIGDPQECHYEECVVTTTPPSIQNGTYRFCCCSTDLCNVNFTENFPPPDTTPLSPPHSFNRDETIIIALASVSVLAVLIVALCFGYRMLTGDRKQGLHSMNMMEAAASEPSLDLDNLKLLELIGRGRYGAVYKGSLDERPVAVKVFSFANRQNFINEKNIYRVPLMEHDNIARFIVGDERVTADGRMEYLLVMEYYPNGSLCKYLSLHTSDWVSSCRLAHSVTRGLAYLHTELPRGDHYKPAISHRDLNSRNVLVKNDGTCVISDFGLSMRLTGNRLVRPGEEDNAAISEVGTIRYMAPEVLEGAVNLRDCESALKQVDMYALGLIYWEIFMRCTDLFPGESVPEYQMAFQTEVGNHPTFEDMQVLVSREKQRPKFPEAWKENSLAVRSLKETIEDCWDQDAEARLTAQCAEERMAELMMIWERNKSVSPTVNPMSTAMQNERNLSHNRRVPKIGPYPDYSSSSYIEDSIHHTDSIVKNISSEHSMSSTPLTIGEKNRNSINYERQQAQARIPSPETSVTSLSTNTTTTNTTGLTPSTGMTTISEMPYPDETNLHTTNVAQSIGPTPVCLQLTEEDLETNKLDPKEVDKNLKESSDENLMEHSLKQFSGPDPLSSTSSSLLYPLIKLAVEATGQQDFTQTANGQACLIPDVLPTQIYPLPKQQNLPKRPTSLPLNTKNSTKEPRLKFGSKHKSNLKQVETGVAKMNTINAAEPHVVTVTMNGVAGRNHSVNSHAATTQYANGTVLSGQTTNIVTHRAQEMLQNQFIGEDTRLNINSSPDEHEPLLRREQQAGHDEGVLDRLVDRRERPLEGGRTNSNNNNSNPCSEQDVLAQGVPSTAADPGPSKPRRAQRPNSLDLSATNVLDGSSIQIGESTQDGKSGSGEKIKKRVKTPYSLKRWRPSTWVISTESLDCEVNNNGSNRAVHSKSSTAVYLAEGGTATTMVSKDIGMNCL
As to the kind of experiment: Binding affinity to recombinant BMPR2 (unknown origin) assessed as change in melting temperature at 10 uM by DSF assay. In outline: as §1

Assay [3] addresses T2, Bone morphogenetic protein receptor type-2 (Homo sapiens). As to the kind of experiment: Binding affinity to BMPR2 (unknown origin) assessed as change in entropy by ITC assay. In outline:
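Binding measured by isothermal titration calorimetry against the recombinant BMPR2 kinase domain. Thermodynamic binding parameters, including the dissociation constant, were derived from the titration data.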

Assay [4] has as its target BMP-2-inducible protein kinase (Homo sapiens) (UniProt Q9NSY1). As to the kind of experiment: Binding affinity to recombinant BMP2K (unknown origin) assessed as change in melting temperature at 10 uM by DSF assay. In outline:
as §1

For assay [5], the target named is T3, MAP/microtubule affinity-regulating kinase 4 (Homo sapiens) (UniProt Q96L34).
T3 sequence (whole entry): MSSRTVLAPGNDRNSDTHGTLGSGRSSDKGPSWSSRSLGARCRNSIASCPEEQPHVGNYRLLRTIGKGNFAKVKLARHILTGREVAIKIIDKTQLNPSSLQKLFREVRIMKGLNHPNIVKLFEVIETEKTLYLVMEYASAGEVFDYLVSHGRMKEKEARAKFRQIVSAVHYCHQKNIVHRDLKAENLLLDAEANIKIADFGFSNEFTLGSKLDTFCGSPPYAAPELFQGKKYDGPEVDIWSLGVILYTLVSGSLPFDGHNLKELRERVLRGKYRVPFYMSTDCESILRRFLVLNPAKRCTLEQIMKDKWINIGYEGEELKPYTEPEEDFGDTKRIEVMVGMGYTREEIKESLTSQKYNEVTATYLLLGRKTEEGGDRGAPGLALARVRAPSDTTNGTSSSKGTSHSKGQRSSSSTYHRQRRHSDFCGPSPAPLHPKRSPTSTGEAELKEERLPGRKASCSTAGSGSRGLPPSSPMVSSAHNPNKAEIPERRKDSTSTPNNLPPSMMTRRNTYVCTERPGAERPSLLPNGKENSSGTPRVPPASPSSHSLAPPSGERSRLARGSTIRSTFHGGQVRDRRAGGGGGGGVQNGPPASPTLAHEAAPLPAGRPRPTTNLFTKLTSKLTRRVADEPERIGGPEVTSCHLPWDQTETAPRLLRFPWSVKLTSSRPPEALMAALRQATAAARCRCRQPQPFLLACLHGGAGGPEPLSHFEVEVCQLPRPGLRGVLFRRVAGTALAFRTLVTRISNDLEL
As to the kind of experiment: Binding affinity to recombinant MARK4 (unknown origin) assessed as change in melting temperature at 10 uM by DSF assay. In outline:
as §1

Assay [6] addresses T4, Serine/threonine-protein kinase 4 (Homo sapiens) (UniProt Q13043).
T4 sequence (whole entry): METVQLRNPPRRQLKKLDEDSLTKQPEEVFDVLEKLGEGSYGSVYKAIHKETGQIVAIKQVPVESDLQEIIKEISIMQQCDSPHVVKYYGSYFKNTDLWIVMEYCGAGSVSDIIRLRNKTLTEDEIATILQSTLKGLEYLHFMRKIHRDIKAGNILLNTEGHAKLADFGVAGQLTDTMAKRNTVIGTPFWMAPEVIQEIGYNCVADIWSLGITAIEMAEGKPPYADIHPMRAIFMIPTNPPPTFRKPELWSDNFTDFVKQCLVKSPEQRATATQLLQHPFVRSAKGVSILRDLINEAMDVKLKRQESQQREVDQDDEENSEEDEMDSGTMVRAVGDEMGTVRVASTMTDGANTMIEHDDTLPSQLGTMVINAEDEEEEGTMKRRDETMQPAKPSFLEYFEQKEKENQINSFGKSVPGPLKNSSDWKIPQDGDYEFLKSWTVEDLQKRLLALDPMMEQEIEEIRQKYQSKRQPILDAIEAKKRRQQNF
The assay can be described thus: Binding affinity to recombinant STK4 (unknown origin) assessed as change in melting temperature at 10 uM by DSF assay. In outline:
as §1

Assay [7] addresses Serine/threonine-protein kinase 24 (Homo sapiens) (UniProt Q9Y6E0). As to the kind of experiment: Binding affinity to recombinant MST3 (unknown origin) assessed as change in melting temperature at 10 uM by DSF assay. In outline:
as §1

The target in assay [8] is T1, Glycogen synthase kinase-3 beta. The assay can be described thus: Inhibition of recombinant GSK3B (unknown origin) at 10 uM by DSF assay relative to staurosporine. In outline: as §1
In assay [9] the target is MAP/microtubule affinity-regulating kinase 3 (Homo sapiens) (UniProt P27448). The assay can be described thus: Inhibition of recombinant MARK3 (unknown origin) at 10 uM by DSF assay relative to staurosporine. In outline:
as §1

The target of assay [10] is Cyclin-dependent kinase 2 (Homo sapiens) (UniProt P24941). As to the kind of experiment: Inhibition of recombinant CDK2 (unknown origin) at 10 uM by DSF assay relative to staurosporine. In outline:
as §1

SMILES strings stand for the structures. Several values for one entry are separate records, joined by “and”; a condition that tells them apart may be missing. Equal values may be shown once.

Sequence of BMP-2-inducible protein kinase (Homo sapiens) (Q9NSY1 whole entry, looked up): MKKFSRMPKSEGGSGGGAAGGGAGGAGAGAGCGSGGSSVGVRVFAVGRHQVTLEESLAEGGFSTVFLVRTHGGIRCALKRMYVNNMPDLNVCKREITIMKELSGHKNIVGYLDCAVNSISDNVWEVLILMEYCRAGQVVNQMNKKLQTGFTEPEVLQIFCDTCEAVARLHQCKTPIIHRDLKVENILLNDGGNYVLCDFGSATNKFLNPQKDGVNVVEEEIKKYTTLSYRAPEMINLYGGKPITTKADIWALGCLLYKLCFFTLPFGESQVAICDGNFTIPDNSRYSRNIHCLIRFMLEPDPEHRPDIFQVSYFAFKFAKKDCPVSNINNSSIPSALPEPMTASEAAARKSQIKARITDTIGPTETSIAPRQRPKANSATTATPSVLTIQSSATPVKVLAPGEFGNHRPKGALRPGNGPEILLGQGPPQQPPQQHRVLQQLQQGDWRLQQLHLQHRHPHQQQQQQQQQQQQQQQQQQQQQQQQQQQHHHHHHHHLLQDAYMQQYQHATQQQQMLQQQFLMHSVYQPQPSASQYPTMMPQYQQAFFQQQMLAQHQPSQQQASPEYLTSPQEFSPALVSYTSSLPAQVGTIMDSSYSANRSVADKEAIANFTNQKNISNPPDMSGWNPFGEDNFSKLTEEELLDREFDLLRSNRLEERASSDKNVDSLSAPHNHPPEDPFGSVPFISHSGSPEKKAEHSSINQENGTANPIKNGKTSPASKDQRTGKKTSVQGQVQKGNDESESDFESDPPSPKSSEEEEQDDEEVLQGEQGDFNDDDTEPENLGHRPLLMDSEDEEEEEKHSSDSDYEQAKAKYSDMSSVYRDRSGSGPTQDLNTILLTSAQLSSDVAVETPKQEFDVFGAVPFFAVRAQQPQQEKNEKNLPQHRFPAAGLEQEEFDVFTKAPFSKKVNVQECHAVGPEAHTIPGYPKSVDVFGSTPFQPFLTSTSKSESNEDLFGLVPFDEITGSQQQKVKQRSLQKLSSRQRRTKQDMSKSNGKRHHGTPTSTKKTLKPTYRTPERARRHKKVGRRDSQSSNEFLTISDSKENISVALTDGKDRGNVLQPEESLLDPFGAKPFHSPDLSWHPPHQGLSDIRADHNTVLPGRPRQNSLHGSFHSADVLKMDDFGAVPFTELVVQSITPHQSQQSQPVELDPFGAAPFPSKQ
Sequence of MAP/microtubule affinity-regulating kinase 3 (Homo sapiens) (P27448 whole entry, looked up): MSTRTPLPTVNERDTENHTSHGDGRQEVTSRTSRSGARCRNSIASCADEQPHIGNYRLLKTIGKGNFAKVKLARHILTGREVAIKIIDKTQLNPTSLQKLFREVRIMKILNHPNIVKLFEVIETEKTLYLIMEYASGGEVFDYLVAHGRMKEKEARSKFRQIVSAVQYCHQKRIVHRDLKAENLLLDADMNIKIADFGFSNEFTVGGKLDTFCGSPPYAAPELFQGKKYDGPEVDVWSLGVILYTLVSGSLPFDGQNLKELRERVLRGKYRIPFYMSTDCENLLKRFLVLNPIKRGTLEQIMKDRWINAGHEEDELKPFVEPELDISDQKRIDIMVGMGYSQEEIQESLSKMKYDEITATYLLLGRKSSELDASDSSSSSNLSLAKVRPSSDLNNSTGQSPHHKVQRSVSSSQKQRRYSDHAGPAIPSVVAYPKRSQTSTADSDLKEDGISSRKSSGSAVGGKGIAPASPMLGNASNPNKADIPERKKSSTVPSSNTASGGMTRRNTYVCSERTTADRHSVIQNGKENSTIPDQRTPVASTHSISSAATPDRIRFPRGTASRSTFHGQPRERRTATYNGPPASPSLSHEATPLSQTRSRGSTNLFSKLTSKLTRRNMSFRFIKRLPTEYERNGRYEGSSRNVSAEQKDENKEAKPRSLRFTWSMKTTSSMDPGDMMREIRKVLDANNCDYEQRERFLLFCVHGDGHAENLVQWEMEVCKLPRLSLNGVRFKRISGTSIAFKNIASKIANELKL
Sequence of Serine/threonine-protein kinase 24 (Homo sapiens) (Q9Y6E0 whole entry, looked up): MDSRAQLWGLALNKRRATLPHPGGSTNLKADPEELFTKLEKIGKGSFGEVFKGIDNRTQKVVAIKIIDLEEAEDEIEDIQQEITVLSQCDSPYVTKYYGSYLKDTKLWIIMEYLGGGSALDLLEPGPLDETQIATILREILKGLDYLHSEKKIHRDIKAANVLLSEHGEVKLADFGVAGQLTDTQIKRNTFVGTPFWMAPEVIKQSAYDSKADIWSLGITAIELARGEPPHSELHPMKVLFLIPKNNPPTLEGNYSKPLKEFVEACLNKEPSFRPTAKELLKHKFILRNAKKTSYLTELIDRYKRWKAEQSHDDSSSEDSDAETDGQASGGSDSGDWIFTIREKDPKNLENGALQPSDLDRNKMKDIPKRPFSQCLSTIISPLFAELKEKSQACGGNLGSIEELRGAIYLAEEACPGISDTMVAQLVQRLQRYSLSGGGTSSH

`O=C1NCCc2ccc(cc2)Nc2nccc(n2)Nc2cc1[nH]n2`: the ΔTm in assay [1] is 8.4 °C; in [2], 5.8 °C; in assay [4], 5.8 °C and 5.3 °C; in assay [5], 3.8 °C; in [6], 3.2 °C; in [7] it was 3.2 °C. Moreover, the deltaS in [3] is 3.7 cal/mol.K. Moreover, the inhibition was 71% in assay [8], 22% in [9] and 25% in [10].
